From ChEMBL document CHEMBL1152555, “Design, synthesis and cruzain docking of 3-(4-substituted-aryl)-1,2,4-oxadiazole-N-acylhydrazones as anti-Trypanosoma cruzi agents” (Bioorg Med Chem, 2009) come the findings set out here.

Series [1] deals with Trypanosoma cruzi. The series can be described thus: Antitrypanosomal activity against Trypanosoma cruzi Y strain.
For a further series, the system named is Mus musculus. The series is described as follows: Toxicity in mouse assessed as general toxicity at 100 mg/kg, ip after 72 hrs. Also on record: dose 100 mg/kg, route intraperitoneal. Format: organism-based. The settings on record: in vivo. The method, boiled down: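 Mice received a single intraperitoneal dose of 100 mg/kg. They were watched for 72 h for general toxicity signs, including behavior and feeding, and for survival. Controls received only 100 µL of 30% DMSO:70% H₂O (v/v).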

Series [2] in a line: Cytotoxicity against BALB/c mouse splenocyte assessed as [3H]thymidine incorporation by beta-counting. Type of series: cell-based. The settings on record: splenocytes, read-out: MNCC. The method, boiled down: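 Splenocytes from BALB/c mice were plated at 5 × 10⁶ cells per well in DMEM with FCS and gentamycin. Each compound was tested at […], in triplicate, from DMSO stock. Cells were given ³H-thymidine at 1 µCi per well for 24 h at 37 °C and 5% CO₂. Incorporation was compared with untreated wells. The reported value is the highest concentration reducing incorporation by less than 10%.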

For series [3], the system named is Trypanosoma cruzi. The series is described as follows: Antitrypanosomal activity against Trypanosoma cruzi trypomastigote Y strain after 24 hrs by trypan blue exclusion assay.

Turning to `CC(=O)Nc1ccc(/C=N/NC(=O)c2nc(-c3ccccc3)no2)cc1`, the IC50 is 14.2 µM in the series on Trypanosoma cruzi [1], 3.6 µM in the series on Trypanosoma cruzi [3] (read-out: IC50) and 3.63 µM in the series on Trypanosoma cruzi [3] (read-out: pIC50 (converted)). Also, the Activity entry in the series on Mus musculus is “Non-toxic”. Further, in series [2], the MNTC stood at 95 µM.
With `Cc1ccc(-c2noc(C(=O)N/N=C/c3ccc(O)cc3)n2)cc1`, the figures for the IC50 in the series on Trypanosoma cruzi [1], in the series with Trypanosoma cruzi [3] (read-out: IC50) and in the series on Trypanosoma cruzi [3] (read-out: pIC50 (converted)) were 47.8 µM, 17.9 µM and 17.8 µM, respectively. Moreover, the MNTC in series [2] is below 1.1 µg/mL.
In the case of `O=C(N/N=C/c1ccc(O)cc1)c1nc(-c2ccccc2)no1`, the results for the IC50 in the series on Trypanosoma cruzi [1], in the series with Trypanosoma cruzi [3] (read-out: IC50) and with Trypanosoma cruzi [3] (read-out: pIC50 (converted)) were 78.3 µM, 35.7 µM and 35.5 µM, respectively. In series [2], the MNTC was 3.3 µg/mL.
`CC(=O)Nc1ccc(/C=N/NC(=O)c2nc(-c3ccc(Cl)cc3)no2)cc1`: the IC50 in the series on Trypanosoma cruzi [1] was above 150 µM. The MNTC in series [2] amounted to 100 µg/mL.
Take `CC(=O)Nc1ccc(/C=N/NC(=O)c2nc(-c3ccc(F)cc3)no2)cc1`: the IC50 in the series with Trypanosoma cruzi [1] is above 150 µM. Also, in series [2], the MNTC was 33 µg/mL.
As for `O=C(N/N=C/c1ccc(O)cc1)c1nc(-c2ccc(Cl)cc2)no1`, the IC50 with Trypanosoma cruzi [1] was 21.6 µM; in the series with Trypanosoma cruzi [3] (read-out: IC50), 21.2 µM; in the series on Trypanosoma cruzi [3] (read-out: pIC50 (converted)) it was 21.4 µM. Besides, the MNTC in series [2] was below 1.1 µg/mL.
As for `O=C(N/N=C/c1ccc(O)cc1)c1nc(-c2ccc(Br)cc2)no1`, the IC50 with Trypanosoma cruzi [1] was 19.6 µM; with Trypanosoma cruzi [3] (read-out: IC50), 20.5 µM; with Trypanosoma cruzi [3] (read-out: pIC50 (converted)), 20.4 µM. In addition, the Activity result in the series with Mus musculus was “Non-toxic”. Moreover, the MNTC in series [2] came out at 97 µM.
In the series with Trypanosoma cruzi [1], `CC(=O)Nc1ccc(/C=N/NC(=O)c2nc(-c3ccc(Br)cc3)no2)cc1` displayed an IC50 above 150 µM. Further, the MNTC in series [2] is 33 µg/mL.
In the case of `O=C(N/N=C/c1ccc(O)cc1)c1nc(-c2ccc([N+](=O)[O-])cc2)no1`, the values for the IC50 in the series on Trypanosoma cruzi [1], with Trypanosoma cruzi [3] (read-out: IC50) and in the series on Trypanosoma cruzi [3] (read-out: pIC50 (converted)) were 25.2 µM, 21.3 µM and 21.4 µM, respectively. Besides, the MNTC in series [2] was below 1.1 µg/mL.
In the series on Trypanosoma cruzi [1], `COc1ccc(-c2noc(C(=O)N/N=C/c3ccc(NC(C)=O)cc3)n2)cc1` yielded an IC50 above 150 µM. Moreover, in series [2], the MNTC turned out to be 100 µg/mL.
Take `CC(=O)Nc1ccc(/C=N/NC(=O)c2nc(-c3ccc(C)cc3)no2)cc1`: the IC50 with Trypanosoma cruzi [1] was 9.8 µM; in the series on Trypanosoma cruzi [3] (read-out: IC50) it was 3.9 µM; with Trypanosoma cruzi [3] (read-out: pIC50 (converted)) it was 3.89 µM. For the same compound, the MNTC in series [2] was determined as 30 µM.
Compound `CC(=O)Nc1ccc(/C=N/NC(=O)c2nc(-c3ccc([N+](=O)[O-])cc3)no2)cc1` displayed an IC50 in the series on Trypanosoma cruzi [1] above 150 µM. The MNTC in series [2] turned out to be 33 µg/mL.
Take `COc1ccc(-c2noc(C(=O)N/N=C/c3ccc(O)cc3)n2)cc1`: the IC50 in the series with Trypanosoma cruzi [1] was 13.8 µM; in the series with Trypanosoma cruzi [3] (read-out: IC50) it was 32.5 µM; in the series on Trypanosoma cruzi [3] (read-out: pIC50 (converted)) it was 32.4 µM. Besides, the MNTC in series [2] came out at 85 µM.
For `O=C(N/N=C/c1ccc(O)cc1)c1nc(-c2ccc(F)cc2)no1` the same measures were 21 µM, 16.7 µM, 16.6 µM and below 1.1 µg/mL.
With `O=C(N/N=C/c1ccc(O)cc1)c1nc(-c2ccc(O)cc2)no1`, the values for the IC50 with Trypanosoma cruzi [1], in the series with Trypanosoma cruzi [3] (read-out: IC50) and in the series on Trypanosoma cruzi [3] (read-out: pIC50 (converted)) were 127 µM, 100 µM and 100 µM, respectively. Besides, the MNTC in series [2] worked out at 100 µg/mL.
Consider `CC(=O)Nc1ccc(/C=N/NC(=O)c2nc(-c3ccc(O)cc3)no2)cc1`, for which the IC50 in the series on Trypanosoma cruzi [1] was above 150 µM. Besides, the MNTC in series [2] was determined as 33 µg/mL.
Take `O=C(Cn1ccnc1[N+](=O)[O-])NCc1ccccc1` [BENZNIDAZOLE]: the MNTC in series [2] worked out at 100 µg/mL. In addition, the IC50 in the series with Trypanosoma cruzi [3] (read-out: pIC50 (converted)) is 5.01 µM.
For the compound `CN(C)c1ccc(C(=C2C=CC(=[N+](C)C)C=C2)c2ccc(N(C)C)cc2)cc1` [GENTIAN VIOLET], the MNTC in series [2] was below 1 µg/mL. The IC50 with Trypanosoma cruzi [3] (read-out: IC50) is 2.1 µM.
